The source made the active and inactive calls. No cut-off for these calls is given here.
How the values were obtained:
THP-1 [1] = assay: Antiinflammatory activity against PMA-treated human THP1 cells assessed as inhibition of LPS-induced IL-6 production at 5 uM after 24 hrs by ELISA relative to total protein level (reference value: 6.06 +/- 0.55); type: functional
THP-1 [2] = assay: Antiinflammatory activity against PMA-treated human THP1 cells assessed as inhibition of LPS-induced IL-6 production at 5 uM after 24 hrs by ELISA relative to control; type: functional
THP-1 [3] = assay: Inhibition of LPS-induced TNFalpha production in PMA-treated human THP1 cells at 5 uM after 24 hrs by ELISA relative to total protein level (reference value: 6.04 +/- 0.54); type: cell-based; settings: thp-1, 24 h
THP-1 [4] = assay: Cytotoxicity against human THP1 cells assessed as decrease in cell growth after 24 hrs by MTT assay; type: cell-based; settings: THP-1, 24 h
In short: (§1)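 THP-1 cells in 96-well plates treated with a range of compound concentrations for 24 or 48 h. MTT (2.5 mg/mL) added for 4 h at 37 °C, formazan dissolved in DMSO, absorbance read at 540 nm. Growth taken as treated versus untreated absorbance.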

THP-1 [5] = assay: Cytotoxicity against human THP1 cells assessed as decrease in cell growth after 48 hrs by MTT assay; type: cell-based; settings: THP-1, 48 h; in short: as §1
Mus musculus [6] = assay: Antiinflammatory activity against Swiss albino mouse assessed as inhibition of LPS-induced IL-6 production in serum at 10 mg/kg, ip by ELISA relative to control; type: functional
In short: (§2)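 Swiss albino mice given compound at 5, 10 or 20 mg/kg, then challenged with LPS 1 mg/kg; vehicle and LPS-alone groups included. Cardiac-puncture blood taken with heparin and spun to plasma, stored -20°C. TNF-α and IL-6 measured by ELISA in pg/mL. Dose-response done in triplicate, fitted by quadratic/cubic regression to derive IC50 in mg/kg.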

Mus musculus [7] = assay: Antiinflammatory activity against Swiss albino mouse assessed as inhibition of LPS-induced TNFalpha production in serum at 20 mg/kg, ip by ELISA relative to control; type: functional; in short: as §2
Mus musculus [8] = assay: Antiinflammatory activity against Swiss albino mouse assessed as inhibition of LPS-induced TNFalpha production in serum at 10 mg/kg, ip by ELISA relative to control; type: functional; in short: as §2
Mus musculus [9] = assay: Antiinflammatory activity against Swiss albino mouse assessed as inhibition of LPS-induced TNFalpha production in serum administered ip by ELISA; type: functional, organism-based; in short: as §2
Mus musculus [10] = assay: Antiinflammatory activity against Swiss albino mouse assessed as inhibition of LPS-induced IL-6 production in serum at 20 mg/kg, ip by ELISA relative to control; type: functional; in short: as §2
Mus musculus [11] = assay: Antiinflammatory activity against Swiss albino mouse assessed as inhibition of LPS-induced IL-6 production in serum administered ip by ELISA; type: functional, organism-based; in short: as §2
Mus musculus [12] = assay: (§3) Antinociceptive activity in Swiss albino mouse assessed as inhibition of acetic acid-induced writhing by measuring reduction in number of abnormal muscle constrictions at 12.5 mg/kg, ip treated 30 mins prior to test followed by acetic acid challenge measured for 30 mins post acetic acid challenge relative to control; type: functional
In short: (§4)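 Mice dosed i.p. with vehicle (0.1% carboxymethyl cellulose), test compound 12.5 mg/kg or indomethacin 10 mg/kg, 30 min before acetic acid (0.6% v/v, 10 ml/kg, i.p.). Writhes counted per mouse over 30 min after acetic acid. Mean ± SEM; ANOVA with Tukey test.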

Mus musculus [13] = assay: Acute toxicity in Swiss albino mouse assessed as effect on myocardium at 2000 mg/kg, ip administered continuously for first 4 hrs and periodically for 24 hrs measured after 14 days by hematoxylin and eosin staining based assay; type: organism-based; settings: in vivo
In short: (§5)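 OECD acute toxicity design, Swiss albino mice fasted 4 h, 3 per group, vehicle vs 2000 mg kg⁻¹; after 14 days one animal each from control and top-dose groups sacrificed; heart, liver and kidney sections H and E stained and compared with control.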

Mus musculus [14] = assay: Antiinflammatory activity in carrageenan-induced Swiss albino mouse assessed as inhibition of paw edema at 12.5 mg/kg, ip administered 0.5 hrs prior to carrageenan challenge measured at 1 to 6 hrs post challenge; type: functional, organism-based
In short: (§6)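 Mice given vehicle (0.1% CMC), indomethacin 10 mg/kg p.o., or test compound 30 min before injection of 50 μL 1% w/v carrageenan into right hind paw. Paw edema measured by vernier caliper at 5, 15, 30 min and 1, 2, 3, 4, 6 h. Mean ± SEM.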

Mus musculus [15] = assay: Antiseptic activity in Swiss albino mouse model of LPS-induced sepsis assessed as increase in mouse survival rate at 12.5 mg/kg, iv measured for 10 days at 1 day interval
THP-1 [16] = assay: Antiinflammatory activity against human THP1 cells assessed as inhibition of LPS-induced COX-2 expression level after 24 hrs by Western blot analysis; type: functional, cell-based
In short: (§7)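 PMA-differentiated THP-1 cells co-treated with LPS and a range of compound concentrations for 24 h, lysed in RIPA buffer. COX-2 and iNOS expression assessed by western blot, with β-actin as internal control.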

Mus musculus [17] = assay: Acute toxicity in Swiss albino mouse assessed as effect on liver at 2000 mg/kg, ip administered continuously for first 4 hrs and periodically for 24 hrs measured after 14 days by hematoxylin and eosin staining based assay; type: organism-based; settings: in vivo, 336 h; in short: as §5
Mus musculus [18] = assay: Analgesic activity in Swiss albino mouse assessed as inhibition of acetic acid induced writhing at 12.5 mg/kg, ip pretreated with opioid receptor antagonist naloxone for 30 mins followed by acetic acid challenge and measured after 30 mins; type: functional, organism-based
Mus musculus [19] = assay: Analgesic activity in Swiss albino mouse assessed as inhibition of acetic acid induced writhing at 12.5 mg/kg, ip pretreated with misoprostol for 30 mins followed by acetic acid challenge and measured after 30 mins; type: functional, organism-based
Mus musculus [20] = assay: Antiinflammatory activity in carrageenan-induced Swiss albino mouse assessed as inhibition of paw edema at 12.5 mg/kg, ip administered 0.5 hrs prior to carrageenan challenge measured at 6 hrs post challenge; type: functional; in short: as §6
Homo sapiens = species: Homo sapiens; assay: Inhibition of NF-KappaB pathway in human THP1 cell lysates assessed as decrease in LPS-induced iNOS expression level after 24 hrs by Western blot analysis; in short: as §7
Mus musculus [21] = assay: Acute toxicity in Swiss albino mouse assessed as effect on kidney at 2000 mg/kg, ip administered continuously for first 4 hrs and periodically for 24 hrs measured after 14 days by hematoxylin and eosin staining based assay; type: organism-based; settings: in vivo; in short: as §5
Mus musculus [22] = assay: Acute toxicity in Swiss albino mouse assessed as effect on gross behavioral abnormality at 50 to 2000 mg/kg, ip administered continuously for first 4 hrs and periodically for 24 hrs measured after 14 days; type: organism-based; settings: in vivo
In short: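 Swiss albino mice, 3 per group: vehicle control, or 50, 300 or 2000 mg kg⁻¹ given after 4 h fasting under OECD acute toxicity guideline; watched continuously for first 4 h then periodically to 24 h for gross behavioural abnormality.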

Mus musculus [23] = assay: Antiinflammatory activity in carrageenan-induced Swiss albino mouse assessed as inhibition of paw edema at 10 mg/kg, po administered 0.5 hrs prior to carrageenan challenge measured 6 hrs post challenge; type: functional; in short: as §6
Mus musculus [24] = assay: as §3, with “10” for “12.5”; type: functional; in short: as §4

Compound | fold change (FC) (THP-1 [1]) | fold change (FC) (THP-1 [2]) | fold change (FC) (THP-1 [3]) | further results
CCOC(=O)[C@H]1CON(c2ccccc2)[C@H]1c1c[nH]c2ccccc12 (racemic) | 1.15 | 4 - 5 | 4.37 | –
CCN1C(=O)[C@H]2[C@H](ON(c3ccccc3)[C@@H]2c2c[nH]c3ccccc23)C1=O (racemic) | 3.09 | – | 2.42 | –
c1ccc(N2O[C@H](c3ccncc3)C[C@@H]2c2c[nH]c3ccccc23)cc1 (racemic) | 2.77 | 4 - 5 | 3.92 | –
CCCCOC(=O)[C@@H]1C[C@H](c2c[nH]c3ccccc23)N(c2ccccc2)O1 (racemic) | 2.06 | – | 3.98 | –
CCCCOC(=O)[C@H]1CON(c2ccccc2)[C@H]1c1c[nH]c2ccccc12 (racemic) | 3.03 | – | 2.59 | –
CCOC(=O)[C@@H]1C[C@H](c2c[nH]c3ccccc23)N(c2ccccc2)O1 (racemic) | 3.2 | – | 7.77 | –
C[C@@]1(c2ccccc2)C[C@H](c2c[nH]c3ccccc23)N(c2ccccc2)O1 (racemic) | 1.13 | 4 - 5 | 2.74 | IC50 (THP-1 [4]): > 100 µM; IC50 (THP-1 [5]): 74 µM
COC(=O)[C@H]1CON(c2ccccc2)[C@H]1c1c[nH]c2ccccc12 (racemic) | 1.67 | 4 - 5 | 3 | –
Cc1ccc([C@@H]2C[C@H](c3c[nH]c4ccccc34)N(c3ccccc3)O2)cc1 (racemic) | 1.12 | 4 - 5 | 4.58 | –
O=C1[C@H]2[C@H](ON(c3ccccc3)[C@@H]2c2c[nH]c3ccccc23)C(=O)N1c1ccccc1 (racemic) | 1.43 | 4 - 5 | 2.21 | IC50 (THP-1 [4]): > 100 µM; inhibition in vivo at 10 mg/kg (Mus musculus [6]): 60.5%; inhibition in vivo at 20 mg/kg (Mus musculus [7]): 62.1%; inhibition in vivo at 10 mg/kg (Mus musculus [8]): 52.9%; IC50 (Mus musculus [9]): 8.7 mg/kg; IC50 (THP-1 [5]): 78 µM; inhibition in vivo at 20 mg/kg (Mus musculus [10]): 65.5%; IC50 (Mus musculus [11]): 7.4 mg/kg
COC(=O)[C@@H]1C[C@H](c2c[nH]c3ccccc23)N(c2ccccc2)O1 (racemic) | 4.08 | – | 7.27 | –
CCOC(=O)[C@@H]1[C@@H](C)ON(c2ccccc2)[C@H]1c1c[nH]c2ccccc12 (racemic) | 3.01 | – | 3.98 | –
O=C1NC(=O)[C@H]2ON(c3ccccc3)[C@H](c3c[nH]c4ccccc34)[C@@H]12 (racemic) | 1.65 | 4 - 5 | 4.28 | –
O=C1[C@H]2[C@H](ON(c3ccccc3)[C@@H]2c2c[nH]c3ccccc23)C(=O)N1Cc1ccccc1 (racemic) | 1.34 | 4 - 5 | 2.37 | inhibition in vivo at 12.5 mg/kg (Mus musculus [12]): 80.7%; Activity (Mus musculus [13]): Non-Toxic; inhibition (Mus musculus [14]): Active; IC50 (THP-1 [4]): > 100 µM; Activity (Mus musculus [15]): Active; inhibition (THP-1 [16]): Dose-dependent effect; Activity (Mus musculus [17]): Non-Toxic; inhibition (Mus musculus [18]): Active; inhibition (Mus musculus [19]): inactive; inhibition in vivo at 10 mg/kg (Mus musculus [6]): 73.7%; inhibition in vivo at 20 mg/kg (Mus musculus [7]): 86.1%; inhibition in vivo at 10 mg/kg (Mus musculus [8]): 53.8%; IC50 (Mus musculus [9]): 9.4 mg/kg; inhibition in vivo at 12.5 mg/kg (Mus musculus [20]): 36.9%; IC50 (THP-1 [5]): 87 µM; inhibition in vivo at 20 mg/kg (Mus musculus [10]): 89.9%; inhibition (Homo sapiens): Dose-dependent effect; Activity (Mus musculus [21]): Non-Toxic; IC50 (Mus musculus [11]): 3.5 mg/kg; Activity (Mus musculus [22]): Non-Toxic
c1ccc([C@@H]2C[C@H](c3c[nH]c4ccccc34)N(c3ccccc3)O2)cc1 (racemic) | 5.4 | – | 14.93 | –
COc1ccc2c(c1)c(CC(=O)O)c(C)n2C(=O)c1ccc(Cl)cc1 [INDOMETHACIN] | – | – | – | inhibition in vivo at 10 mg/kg (Mus musculus [23]): 34.5%; inhibition in vivo at 10 mg/kg (Mus musculus [24]): 58.1%

From ChEMBL document CHEMBL4270510, “Indolyl-isoxazolidines attenuate LPS-stimulated pro-inflammatory cytokines and increase survival in a mouse model of sepsis: Identification of potent lead” (Eur J Med Chem, 2018)
